Screening results from PubChem BioAssay.
Sampled rows, rich in hits. Any-hit rate of the full collection: about 4.7%.
MC4R antag cAMP: human MC4R antagonism in cAMP assay | hit rate 0.48% among 360,000 | inhibition, % at 6.5 µM | MC4R-expressing cells, MTII-stimulated cAMP, LANCE TR-FRET | AID 540295;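 active = inhibition above its plate's cutoff, the mean of tested wells on that plate plus 3 SD, cut at about 29% in these data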;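 note: 0% = Melanotan II alone and 100% = Melanotan II plus saturating MCL0020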
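Test system: U2OS cells stably expressing human melanocortin 4 receptor (MC4R); also added: Melanotan II challenge; compound: 6.5 µM single dose; timing: 30-min compound preincubation, 1-h Melanotan II challenge, 1-h detection, room temperature; signal: Eu-cAMP/anti-cAMP TR-FRET, emission 671 nm; repeats: one well per compound, no replicates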
GAA850 FXN act: frataxin GAA850 promoter activation; HEK293 lucGAA850 FXN promoter luciferase reporter, 24 h; percent of 10 µM SAHA response; activation, % at 6 µM; hit rate 0.56% among 360,000; AID 540364;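 active = activation above the average of all compounds screened plus 3 SD, cutoff fixed separately per campaign, cut at about 7.5% in these data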;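 note: 0% = DMSO wells and 100% = 10 µM SAHA wells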
AHR activator: human AHR activation | P35869 | AHR-responsive luciferase reporter cells, luminescence | hit rate 2.5% among 320,000 | activation, % at 5 µM; in the data active = activation above about 47%;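 note: 0% = vehicle wells and 100% = reference agonist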
Target sequence (P35869 whole entry, looked up): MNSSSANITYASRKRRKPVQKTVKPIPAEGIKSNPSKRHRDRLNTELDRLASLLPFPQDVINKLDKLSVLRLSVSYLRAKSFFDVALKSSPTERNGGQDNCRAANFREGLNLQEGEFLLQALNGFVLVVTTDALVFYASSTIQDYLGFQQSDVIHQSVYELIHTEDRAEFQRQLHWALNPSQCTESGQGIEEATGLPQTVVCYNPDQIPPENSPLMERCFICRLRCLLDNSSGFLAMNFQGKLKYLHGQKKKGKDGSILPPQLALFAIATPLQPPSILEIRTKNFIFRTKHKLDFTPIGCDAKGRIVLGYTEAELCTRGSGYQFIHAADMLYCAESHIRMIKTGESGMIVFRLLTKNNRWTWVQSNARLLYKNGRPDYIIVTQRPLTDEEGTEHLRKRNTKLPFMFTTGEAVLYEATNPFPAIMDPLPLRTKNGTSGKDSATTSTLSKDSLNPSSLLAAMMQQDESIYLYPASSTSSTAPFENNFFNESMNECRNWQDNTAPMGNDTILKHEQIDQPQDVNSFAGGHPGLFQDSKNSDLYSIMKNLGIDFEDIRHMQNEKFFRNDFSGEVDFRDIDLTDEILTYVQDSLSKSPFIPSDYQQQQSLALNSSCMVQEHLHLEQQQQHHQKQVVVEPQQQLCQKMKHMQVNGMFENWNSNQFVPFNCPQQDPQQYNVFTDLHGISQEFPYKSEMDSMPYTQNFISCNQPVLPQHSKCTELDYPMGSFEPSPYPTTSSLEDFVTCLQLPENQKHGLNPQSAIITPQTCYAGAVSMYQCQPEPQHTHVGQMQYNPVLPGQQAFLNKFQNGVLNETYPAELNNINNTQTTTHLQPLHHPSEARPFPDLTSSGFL
m5-HT2A agonist: agonists of mouse serotonin 5-HT2A receptor (HTR2A); CHO-K1 mHTR2A beta-arrestin complementation, luminescence; percent of 30 µM serotonin response; hit rate 0.66% among 360,000; P35363; activation, % at 7.6 µM;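 active = activation above a run cutoff, the mean activation of all tested compounds plus 3 SD, cut at about 14% in these data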;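 note: 0% = plate median of compound wells and 100% = 30 µM serotonin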
MC4R ag barr: activates human MC4R beta-arrestin recruitment. AID 540308. hit rate 0.98% among 360,000. activation, % at 8.9 µM. U2OS MC4R beta-arrestin complementation, luminescence; percent of melanotan II response, DMSO zero. P32245;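 active = activation above a per-plate cutoff, the mean activation of sample wells on that plate plus 3 SD, cut at about 8% in these data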
U2OS cAMP counter: nonselective cAMP signaling inhibitor, MC4R antagonist counter-screen. parental U2OS, forskolin cAMP, LANCE TR-FRET. shares compounds with MC4R antag cAMP. AID 602193. hit rate 26% among 1,600. inhibition, % at 6.5 µM;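 active = mean inhibition over triplicates above the low-control well mean plus 3 SD, set per campaign, cut at about 13% in these data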;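 note: signal is single emission at 671 nm which falls as cellular cAMP rises; 0% = forskolin-stimulated wells and 100% = buffer without forskolin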
MC4R antag conf: human MC4R cAMP antagonism confirmation. hit rate 27% among 1,600. MC4R-expressing cells, MTII-stimulated cAMP, TR-FRET. inhibition, % at 6.5 µM. shares compounds with MC4R antag cAMP. AID 602195; in the data active = inhibition above about 29%;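 note: 0% = agonist stimulated wells alone and 100% = agonist stimulated wells plus saturating reference antagonist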
An asterisk follows results filed as active; x = not tested or not shown; ! = a repeat was not active.

SMILES | MC4R antag cAMP | GAA850 FXN act | AHR activator | m5-HT2A agonist | MC4R ag barr | U2OS cAMP counter | MC4R antag conf
O=C(NCc1cccc(C(F)(F)F)c1)C1C(=O)Nc2ccccc2C(=O)N1C1CCCC1 (stereo not given) | x | x | x | -4 | x | x | x
COc1ccc(N/N=C(/C#N)S(=O)(=O)c2nsc(C)c2C#N)cc1 | 2 | 1 | 5 | 1 | 0 | x | x
c1ccc(COC2COC3C(OCc4ccccc4)COC23)cc1 (stereo not given) | 10 | 1 | x | 5 | 1 | x | x
CCCCN1C(=O)c2ccc(C(=O)NC3(C)CCS(=O)(=O)C3)cc2C1=O (stereo not given) | -1 | 0 | 1 | 1 | -1 | x | x
CCOc1cccc(/C=N/N2CCN(c3ccc(Cl)cc3)CC2)c1O | 32* | -3 | -2 | -3 | 0 | 6 | -8
COC(=O)COc1ccc(S(=O)(=O)N2CCN(c3ccccc3F)CC2)cc1 | 42* | -2 | 2 | 2 | -1 | 14* | 33*
O=C(NCC(c1cccs1)N1CCOCC1)c1cnc(Cl)c(Cl)c1 (stereo not given) | 30* | 0 | 9 | 2 | -4 | 17* | 38*
CCCCN(C)C(=O)c1nc2ccccn2c1CN1CCN(C/C=C/c2ccccc2)CC1 | 35* | 3 | -1 | -8 | -1 | -3 | 4
CCCNC(=O)C1(C)CCN(C(=O)Cc2ccc(OC)c(OC)c2)C1 (stereo not given) | 13 | -3 | x | 2 | 1 | x | x
CC(C)(C)c1ccc(C(=O)Nc2sc3c(c2C(=O)O)CCC3)cc1 | 30* | -13 | 5 | 2 | 0 | 0 | 4
CCCc1nc(SCC(=O)Nc2nc3c(s2)CCCC3)c2ccccc2n1 | 36* | -2 | 1 | 0 | 2 | 11 | 27
CCc1noc(C)c1C(=O)Nc1nc(-c2cc(C)ccc2C)c(C)s1 | 3 | 2 | 1 | -2 | 4 | x | x
O=C(O)C(CCc1ccccc1)(Cc1ccccc1)C(=O)O | 16 | 0 | x | 2 | 1 | x | x
CC1CN(C(=O)CSc2nc(-c3ccc(F)cc3)cs2)CC(C)O1 (stereo not given) | 3 | 1 | -3 | -2 | -3 | x | x
CCNC(=O)C1(C)CCCN(Cc2noc(-c3c(C)noc3C)n2)C1 (stereo not given) | 4 | 1 | x | -1 | -1 | x | x
COc1cc2c(=O)n(CCCC(=O)NCC3CCCO3)c(=O)n(CC(=O)c3ccc(F)cc3)c2cc1OC (stereo not given) | 30* | 1 | -2 | 3 | 0 | 0 | -3
NS(=O)(=O)c1cccc(NC(=O)c2cccc3c(Br)cccc23)c1 | 43* | -1 | 0 | -5 | 1 | 3 | 7
O=[N+]([O-])c1cc(S(=O)(=O)C(F)(F)F)ccc1Sc1nc2ccccc2[nH]1 | 30* | 4 | -1 | -8 | -1 | 6 | 40*
CCCCOC(=O)Nc1nnc(-c2ccccc2OC)s1 | 2 | 1 | 26 | -5 | 0 | x | x
O=C(Nc1ccc(F)cc1)c1nn(-c2ccccc2)c(=O)cc1Cl | 31* | -5 | x | 14 | -1 | 30* | 38*
Cc1ccc2[nH]c3c(=S)nc[nH]c3c2c1 | 48* | 4 | 18 | -6 | -2 | 13 | 11
CCCCOc1c(Br)cc(/C=C2\N=C(C)OC2=O)cc1OCC | 33* | 3 | 2 | -1 | -1 | 0 | 0
CCCCC1CCC(C(=O)OC(C)C(=O)Nc2ccc(NC(C)=O)cc2)CC1 (stereo not given) | 12 | 0 | 9 | 4 | 1 | x | x
CC[C@@H](C)[C@@H](CO)NC(=O)[C@H]1O[C@@H](n2cnc3c(N)ncnc32)[C@H](O)[C@@H]1O | x | x | x | 3 | x | x | x
Cc1nn(CC(=O)Nc2ccccn2)c(C)c1Br | 32* | 1 | 4 | 2 | 2 | 2 | -1
SMILES | MC4R antag cAMP | GAA850 FXN act | AHR activator | m5-HT2A agonist | MC4R ag barr | U2OS cAMP counter | MC4R antag conf
O=S(=O)(Nc1cc(Sc2ncn[nH]2)c(O)c2ccccc12)c1ccccc1 | 53* | -15 | x | 1 | -2 | 10 | 8
O=C(CSc1nccc(=O)[nH]1)Nc1ccccc1Sc1ccccc1 | 31* | 2 | 0 | -4 | 1 | 0 | -12
O=C(CCl)c1ccc2c(c1)CCN2C(=O)C1CC1 | x | x | -4 | x | x | x | x
O=C(COC(=O)CNC(=O)c1ccc2c(c1)OCO2)Nc1ncc(Cl)cc1Cl | 30* | 2 | 0 | 3 | -2 | 14* | 23
CSc1ccc(-c2cc(=O)c3ccccc3o2)cc1 | -13 | 7 | 38 | 0 | 1 | x | x
Cc1ccc(Cn2cc(CCC(=O)O)c3ccccc32)cc1 | 2 | 2 | 6 | 0 | 0 | x | x
CCOC(=O)c1ccc(NS(=O)(=O)c2c(N)n(C)c(=O)n(C)c2=O)cc1 | 8 | 0 | 0 | -6 | 1 | x | x
Cn1c(SCC(=O)Nc2cccc(F)c2)nc2c([nH]c3ccccc32)c1=O | -1 | 4 | 20 | -2 | -2 | x | x
NCc1csc(NC(=O)Nc2cccc(C(F)(F)F)c2)n1 | 9 | 0 | x | -11 | 0 | x | x
Cc1ccc([C@H]2C(C#N)=C(N)Oc3cc(C)oc(=O)c32)o1 | 30* | 2 | -1 | 2 | 0 | -2 | -8
COc1cc(N=Nc2ccc(Br)cc2)cc(C=O)c1O | 34* | 0 | x | -5 | -2 | -5 | -5
CCOc1ccc(/C=C/[N+](=O)[O-])c2ccccc12 | 41* | -5 | -4 | -5 | -5 | 12 | -20
O=C(O)C1C2CCC(C2)C1C(=O)Nc1cccc([N+](=O)[O-])c1 (stereo not given) | 29* | 1 | x | 2 | -2 | -8 | -20
O=S(=O)(c1ccc(Br)c2nsnc12)N1CCOCC1 | 30* | 1 | -2 | 6 | -2 | 11 | 25
CN(C)c1ccc(-n2cccc2/C=C/[N+](=O)[O-])cc1 | 39* | 2 | 2 | -7 | 2 | 9 | 31*
Nc1nonc1-c1nc2ccccc2n1Cc1ccc(F)cc1Cl | -2 | 0 | 4 | -4 | 4 | x | x
O=C1C(F)=CC(COC(c2ccccc2)(c2ccccc2)c2ccccc2)OC1n1cc(F)c(=O)[nH]c1=O (stereo not given) | 29* | -9 | x | -7 | -5 | -2 | -14
COc1ccc(S(=O)(=O)NNC(=O)c2cccs2)cc1 | 33* | 0 | 3 | 0 | 0 | 1 | -5
COc1cc(C(=O)NCC(=O)N/N=C\C(C)=C/c2ccccc2)cc(OC)c1OC | 30* | -2 | -2 | -3 | 0 | -1 | -4
